Test [1] can be described thus: Antibacterial activity against sensitive Pediococcus cerevisiae ATCC 808 assessed as reduction. It counts as functional. Summed up:
(§1)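 P. cerevisiae grown with folinic acid at 0.001 μg/ml in the earlier-described medium. Turbidity read on a Klett-Summerson colorimeter. IC50 is the micromolar concentration reducing growth to 50% of control. Top concentration was 1000 μg/ml, or 100 μg/ml when supply was limited.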

In test [2] the test system is Escherichia coli. The test can be described thus: Antibacterial activity against sensitive Escherichia coli ATCC 10536 assessed as reduction in growth in presence of p-aminobenzoic acid. It counts as functional, organism-based. Put shortly: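 Reversal test. Drug inhibition was challenged with PABA in Sahyun et al. medium plus 0.6% acid-hydrolyzed casein. Growth read as turbidity on a Klett-Summerson colorimeter. Scored as reversal or nonreversal of the drug inhibition.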

In test [3] the test system is Plasmodium berghei. Briefly: Antimalarial activity against Plasmodium berghei infected in sc dosed mouse assessed as dose required to survivors for period of 60 days. It counts as functional. Summed up: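 Mice infected with a blood-induced P. berghei inoculum were given one subcutaneous dose in peanut oil. Survivors at 60 days counted as cured. The minimum curative dose is the lowest dose that cured any mouse.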

For test [4], the system named is Lacticaseibacillus casei. Briefly: Antibacterial activity against chlorguanide triazine-resistant Lactobacillus casei ATCC 7469 assessed as reduction in growth. It counts as functional, organism-based. Put shortly:
(§2)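 Folate-requiring strains grown in medium with folic acid, 0.002 µg/ml for S. faecium and 0.001 µg/ml for L. casei; P. cerevisiae given folinic acid, 0.001 µg/ml. Resistant substrains came from serial transfer in rising chlorguanide triazine, and the most resistant were used. Compounds tested up to 1000 µg/ml, or 100 µg/ml when supply was limited. Growth read as Klett turbidity; IC50 is the µM concentration giving 50% growth inhibition.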

In test [5] the test system is Lacticaseibacillus casei. The test can be described thus: Antibacterial activity against sensitive Lactobacillus casei ATCC 7469 assessed as reduction. It is filed as functional, organism-based. Summed up:
as §2

Test [6] concerns Lacticaseibacillus casei. Briefly: Fold increase in resistance, ratio of IC50 for chlorguanide triazine-resistant Lactobacillus casei ATCC 7469 to IC50 for sensitive Lactobacillus casei ATCC 7469. It is filed as functional. Put shortly: (§3)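 Resistant substrains were made by serial transfer in rising concentrations of cycloguanil, and the most resistant isolate of each organism was used. Both strains were assayed turbidimetrically under identical conditions. FIR = IC50 of the resistant strain divided by IC50 of the sensitive parent.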

Test [7] deals with Plasmodium berghei. Briefly: Antimalarial activity against Plasmodium berghei infected in sc dosed mouse assessed as active dose required to increase of 100% in mean survival time. The settings on record: read-out: MED. It counts as functional. Put shortly:
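Mice received a standard blood-induced P. berghei inoculum and were then treated with one subcutaneous dose of compound suspended in peanut oil. The minimum active dose is the lowest dose that raised mean survival time by 100%.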

The test system of test [8] is Pediococcus. The test can be described thus: Antibacterial activity against sensitive Pediococcus cerevisiae ATCC 808 assessed as reduction in growth in presence of 0.001 ug/ml folinic acid. It is filed as functional. Summed up: as §1
Test [9] relates to Escherichia coli. The test can be described thus: Antibacterial activity against sensitive Escherichia coli ATCC 10536 assessed as reduction in growth. It is filed as functional, organism-based. Summed up: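 Growth inhibition in Sahyun et al. medium plus 0.6% acid-hydrolyzed casein. Growth read as turbidity on a Klett-Summerson photoelectric colorimeter. IC50 is the micromolar concentration giving 50% growth inhibition. Top concentration was 1000 μg/ml, or 100 μg/ml when compound was limited.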

The subject of test [10] is Enterococcus faecium. The test can be described thus: Antibacterial activity against chlorguanide triazine-resistant Streptococcus faecium ATCC 8043 assessed as reduction in growth. It is filed as functional, organism-based. Summed up:
as §2

Test [11] concerns Enterococcus faecium. The test can be described thus: Antibacterial activity against sensitive Streptococcus faecium ATCC 8043 assessed as reduction in growth. It counts as functional, organism-based. Put shortly:
as §2

The subject of test [12] is Lacticaseibacillus casei. Briefly: Antibacterial activity against sensitive Lactobacillus casei ATCC 7469 assessed as reduction in growth in presence of 0.001 ug/ml folic acid. It counts as functional, organism-based. Summed up:
(§4)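 Folate-requiring strains in the medium of the earlier assay method. Folic acid was 0.002 μg/ml for S. faecium and 0.001 μg/ml for L. casei. Turbidity read on a Klett-Summerson colorimeter. IC50 is the micromolar concentration reducing growth to 50% of control. Top concentration was 1000 μg/ml, or 100 μg/ml if supply was limited.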

Test [13] in a line: Antibacterial activity against chlorguanide triazine-resistant Pediococcus cerevisiae ATCC 808 assessed as reduction in growth. It counts as functional. Put shortly: as §2
Test [14] relates to Pediococcus. Briefly: Fold increase in resistance, ratio of IC50 for chlorguanide triazine-resistant Pediococcus cerevisiae ATCC 808 to IC50 for sensitive Pediococcus cerevisiae ATCC 808. It is filed as functional. Put shortly: as §3
Test [15] deals with Enterococcus faecium. The test can be described thus: Fold increase in resistance, ratio of IC50 for chlorguanide triazine-resistant Streptococcus faecium ATCC 8043 to IC50 for sensitive Streptococcus faecium ATCC 8043. It is filed as functional. Put shortly: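 Resistant S. faecium substrain raised by serial transfer in increasing chlorguanide triazine. IC50 (µM, 50% growth inhibition by turbidity) was found for resistant and parent strains in folic acid (0.002 µg/ml) medium. Fold increase taken as IC50 resistant / IC50 sensitive.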

In test [16] the test system is Enterococcus faecium. Briefly: Antibacterial activity against sensitive Streptococcus faecium ATCC 8043 assessed as reduction in growth in presence of 0.002 ug/ml folic acid. It is filed as functional, organism-based. Summed up:
as §4

We go through twelve molecules from ChEMBL document CHEMBL3272032, “Antifolate studies. Activities of 40 potential antimalarial compounds against sensitive and chlorguanide triazine resistant strains of folate-requiring bacteria and Escherichia coli” (J Med Chem, 1977).

Activity calls are given as the source filed them. The rule behind the calls is not given here. Bounds are passed on as bounds.

As for `Nc1ccc(S(=O)(=O)c2ccc(N)cc2)cc1` [DAPSONE], the IC50 (commonly the concentration that gives 50% inhibition) was 105 µM in [1]; 75 µM in test [4]; 314 µM in test [5]; 137 µM in test [9]; over 4000 µM in test [10]; over 4000 µM in [11]. In addition, in test [13], the IC50 is over 400 µM. Also, the inhibition entry in test [2] is “inactive”. Also, the MCD in [3] amounted to 40 mg/kg. The results for the “Ratio IC50” value in test [6] and in test [14] were 0.24 and over 4, respectively. Moreover, the minimal effective dose in test [7] was found to be 20 mg/kg. For the same molecule, the inhibition result in test [8] and in test [12] was “Active” in each case.

As to `COc1nccnc1NS(=O)(=O)c1ccc(N)cc1` [SULFALENE], the IC50 was over 3600 µM in test [1]; 8200 µM in [4]; 8200 µM in [5]; 13.5 µM in test [9]; over 3600 µM in [10]; over 3600 µM in [11]. In addition, the inhibition entry in [2] was “inactive”. For the same molecule, the MCD in [3] turned out to be 160 mg/kg. Also, the “Ratio IC50” value in test [6] worked out at 1. Besides, in test [7], the minimal effective dose stood at 40 mg/kg.

For `CCN(CC)CCNc1nc(C(Cl)(Cl)Cl)nc2cc(Cl)ccc12`, the IC50 in test [1] was determined as 32 µM; in test [4], 8 µM; in test [5], 30 µM; in test [9] it was 50 µM; in test [10] it was 67 µM; in [11], 76 µM. Moreover, the IC50 in test [13] was found to be 35 µM. The inhibition entry in test [2], in test [8], in test [12] and in [16] was “Active” in each case. Moreover, the MCD in [3] was found to be 320 mg/kg. In addition, the results for the “Ratio IC50” value in test [6], in [15] and in [14] were 0.27, 0.9 and 1, respectively. Besides, the minimal effective dose in test [7] was 160 mg/kg.

For the molecule `CCN(CC)CCCC(C)Nc1ccnc2cc(Cl)ccc12` (stereo not given) [CHLOROQUINE], the concentration for half-maximal inhibition (IC50) was 2500 µM in test [1]; 6000 µM in [4]; 6400 µM in test [5]; 7500 µM in test [10]; 6600 µM in [11]; 2500 µM in test [13]. The MCD in [3] was 80 mg/kg. The “Ratio IC50” value in [6], in test [15] and in test [14] was 1 in each case. For the same molecule, the minimal effective dose in [7] was determined as 20 mg/kg. For the same molecule, the inhibition entry in [8], in test [12] and in test [16] was “Active” throughout.

Consider `CCN(CC)CCNc1nc(Nc2ccc(Cl)c(Cl)c2)nc2ccccc12`, for which the IC50 in [1] is 6.5 µM; in test [4], 5 µM; in test [5] it was 12 µM; in test [9] it was 11 µM; in test [10] it was 61 µM; in test [11], 31 µM. Further, the half-maximal inhibitory concentration (IC50) in test [13] was found to be 8.2 µM. Moreover, the inhibition result in test [2], in [8], in [12] and in [16] was “Active” throughout. Also, the “Ratio IC50” value is on record as 0.4 in [6], 2 in [15] and 1 in [14].

With `COc1cc(NC(C)CCCN)c2ncccc2c1` (stereo not given) [PRIMAQUINE], the half-maximal inhibitory concentration (IC50) in test [1] stood at 580 µM; in test [4], 1300 µM; in [5], 630 µM; in [10], 3000 µM; in test [11], 1200 µM; in test [13], 540 µM. Further, the MCD in test [3] was 160 mg/kg. Besides, the “Ratio IC50” value was 2 in [6], 3 in test [15] and 1 in [14]. For the same molecule, in test [7], the minimal effective dose worked out at 40 mg/kg. Further, the inhibition entry in [8], in test [12] and in [16] was “Active” each time.

On to `Cc1ccccc1-c1nc2c(N)nc(N)nc2nc1N`, for which the 50% inhibitory concentration (IC50) in test [1] turned out to be 8.5 µM; in [4], 1.9 µM; in test [5], 68 µM; in [9], 209 µM; in test [10], 124 µM; in [11], 1.1 µM. Besides, in test [13], the IC50 was 44 µM. The inhibition entry in test [2] was “Active”. Further, in test [3], the MCD was found to be 320 mg/kg. Also, the “Ratio IC50” value in test [6] was determined as 0.03; in test [15] it was 113; in [14], 5. Also, the minimal effective dose in test [7] stood at 40 mg/kg. For the same molecule, the inhibition result in test [8], in test [12] and in test [16] was “inactive” in each case.

Consider `Nc1ccc(S(=O)(=O)Nc2ncccn2)cc1` [SULFADIAZINE], for which the IC50 in test [1] is over 4000 µM; in test [4], over 4000 µM; in [5], over 4000 µM; in [9], 12 µM; in test [10], over 4000 µM; in test [11], over 4000 µM. In test [2], the inhibition result was “inactive”. For the same molecule, the MCD in test [3] stood at 640 mg/kg. In addition, the minimal effective dose in [7] is 160 mg/kg.

For the molecule `CCOC(=O)c1cnc(S)nc1O`, the IC50 in [1] is over 5000 µM; in [4] it was 574 µM; in [5], 3000 µM; in test [9], over 5000 µM; in [10] it was over 5000 µM; in [11] it was over 5000 µM. For the same molecule, in test [3], the MCD is 320 mg/kg. Also, the “Ratio IC50” value in [6] is 0.19. The minimal effective dose in test [7] worked out at 40 mg/kg. In addition, the inhibition result in test [12] is “Active”.

For `NC1(C(=O)O)CCCC1` [CYCLOLEUCINE], the IC50 in test [1], in test [4], in test [5], in test [9], in test [10] and in test [11] was over 7700 µM each time. The MCD in test [3] is over 640 mg/kg. The minimal effective dose in [7] is over 640 mg/kg.

With `CC1(C)N=C(N)N=C(N)N1OCc1ccc(Cl)c(Cl)c1` [CLOCIGUANIL], the IC50 in test [1] amounted to 0.14 µM; in [4] it was 3.1 µM; in test [5], 0.057 µM; in test [9] it was 7 µM; in [10] it was 3.4 µM; in test [11], 0.0009 µM. Also, in [13], the half-inhibitory concentration (IC50) was found to be 8.2 µM. The inhibition entry in test [2] was “Active”. Besides, in test [3], the MCD worked out at 20 mg/kg. Moreover, the “Ratio IC50” value is reported as 54 in test [6], 3800 in test [15] and 59 in test [14]. Moreover, the minimal effective dose in [7] was found to be 2.5 mg/kg. Besides, the inhibition result in test [8], in test [12] and in test [16] was “inactive” throughout.

For `Nc1ccc(S(=O)(=O)Nc2nccs2)cc1` [SULFATHIAZOLE], the concentration for half-maximal inhibition (IC50) was over 3900 µM in [1]; over 3900 µM in test [4]; over 3900 µM in [5]; 7.8 µM in test [9]; over 3900 µM in test [10]; over 3900 µM in test [11]. In addition, the inhibition entry in test [2] is “inactive”. Moreover, in test [3], the MCD worked out at 160 mg/kg. Also, in [7], the minimal effective dose turned out to be 40 mg/kg.
